Assay outcomes deposited in PubChem BioAssay by Sanford-Burnham Center for Chemical Genomics.
APOBEC3A inh: human APOBEC3A DNA deaminase inhibition; P31941; recombinant A3A, FAM/TAMRA ssDNA deamination fluorescence; inhibition, % at 20 µM; hit rate 0.41% among 330,000; AID 493011;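 active = at least 40% inhibition at 20 µM here, with at most 30% in a related deaminase screen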;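 note: plate controls were A3A with DMSO for no effect and wells lacking A3A enzyme for full effect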
APOBEC3G inh: APOBEC3G (human) deaminase inhibition; recombinant A3G, ssDNA deamination FAM/TAMRA fluorescence; AID 493012; Q9HC16; inhibition, % at 20 µM; hit rate 0.28% among 330,000;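 active = inhibition of at least 40% at 20 µM, with no more than 30% in the related APOBEC3A deaminase screen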;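 note: plate controls were DMSO wells with A3G for no effect and wells lacking A3G enzyme for full effect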
APJ agonist: agonists of human APJ apelin receptor | CHO-K1 APJ PathHunter beta-arrestin, luminescence; 0% DMSO wells, 100% apelin | hit rate 0.11% among 330,000 | P35414 | activation, % at 20 µM;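 active = activation more than six SD over the plate average, tested at 20 µM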;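 note: 0% = DMSO alone and 100% = apelin-13 at 10 nM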
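Assay system: CHO-K1 cells stably expressing ProLink-tagged human APJ and arrestin–beta-gal acceptor. Compound dosing: 20 µM single point, 1% DMSO. Times: 16-18 h seeding, 90 min dark compound exposure, 60 min detection. Detection: beta-gal luminescence. Evaluation: APJ–arrestin association signal. Controls: negative DMSO alone, positive Apelin-13 at 10 nM.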
CCR6 antagonist: CCR6 (human) receptor antagonism. P51684. CHO-K1 CCR6 PathHunter beta-arrestin, luminescence, CCL20-stimulated. inhibition, % at 20 µM. hit rate 0.49% among 340,000;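 active = compounds whose inhibition of the agonist-driven luminescence signal at 20 µM reaches about 50%, limit read from the data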;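 note: cells stimulated with CCL20 at 14 nM final; plate controls were DMSO with CCL20 for no effect and DMSO without agonist for full effect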
APJ antagonist: blocks the human apelin receptor APJ; P35414; CHO-K1 APJ beta-arrestin complementation, luminescence; inhibition, % at 20 µM; hit rate 0.32% among 330,000;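 active = inhibition above about 40% at 20 µM, limit read from the data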;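 note: cells challenged with 10 nM apelin-13 agonist together with compound; plate controls were apelin-13 plus DMSO wells for no effect and DMSO wells lacking apelin-13 for full effect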
CXCR6 block: CXCR6 (human) receptor inhibition; hit rate 0.36% among 360,000; inhibition, % at 20 µM; CHO-K1 PathHunter CXCR6 beta-arrestin, luminescence; in the data active = inhibition above about 34%, passing the limit was not always enough;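 note: antagonist mode with CXCL16 agonist at 10 nM final; 0% = 10 nM CXCL16 with DMSO and 100% = unstimulated wells without agonist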
Target sequence (O00574 whole entry, looked up): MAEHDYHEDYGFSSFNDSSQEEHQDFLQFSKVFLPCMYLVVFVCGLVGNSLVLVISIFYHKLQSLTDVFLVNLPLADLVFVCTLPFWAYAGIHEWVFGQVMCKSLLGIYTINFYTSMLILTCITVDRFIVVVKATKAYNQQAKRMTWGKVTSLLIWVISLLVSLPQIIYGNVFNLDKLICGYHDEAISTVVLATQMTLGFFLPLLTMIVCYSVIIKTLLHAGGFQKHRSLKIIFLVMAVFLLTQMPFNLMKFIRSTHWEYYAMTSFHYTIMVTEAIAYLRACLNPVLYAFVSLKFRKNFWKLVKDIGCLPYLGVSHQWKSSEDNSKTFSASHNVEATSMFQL
* hit, by the source's call; x = no result given. The list is not random: actives were taken first. Their share in the collection is about 1.4%.

SMILES	APOBEC3A inh	APOBEC3G inh	APJ agonist	CCR6 antagonist	APJ antagonist	CXCR6 block
Cc1ccccc1C(=O)NC(=S)Nc1ccc(S(=O)(=O)N2CCN(C)CC2)cc1	-3	-6	-4	61*	5	19
COc1ccc(OC)c(-n2c(=S)[nH]c3c(sc(=S)n3-c3ccccc3)c2=O)c1	-3	-8	0	27	4	-3
CN(C)c1ccc(C=c2c3cc([N+](=O)[O-])ccc3n3c2cc(-c2ccccc2)[n+]3C)cc1	x	x	x	68*	x	49*
CCOC(=O)c1ccc(N2C(=O)C=CC2=O)cc1	-3	27	0	113*	14	101*
CC(=O)N1CCN(C2=NC(=O)/C(=C\c3cccs3)S2)CC1	-5	-8	-4	9	-5	-4
CN1C(=O)OC(C)(CCc2ccccc2)C1(C)O (stereo unspecified)	0	-1	-2	4	-13	-1
O=C(O)c1cc(O)c2c(c1)C(=O)c1cccc(O)c1C2=O	21	6	13	79*	-2	48*
Cc1ccc2[nH]c(=O)c(CN(c3cccc(C)c3C)S(=O)(=O)c3ccccc3)cc2c1	-4	-8	-3	9	21	7
COc1ccc2c(c1)CO[C@]21O[C@H](CCO)C[C@H](O)[C@H]1O	x	x	x	x	x	-8
COc1ccccc1OC(C)C(=O)Nc1ccc2c(c1)n(C)c(=O)n2C (stereo unspecified)	-3	-3	1	9	13	-4
CCCCN1CC(=O)N2[C@H](c3ccc(Cl)cc3)[C@@H]3C(=O)N(CC)C(=O)[C@@H]3[C@]2(C)C1=O	-1	-9	-3	5	1	3
O=[N+]([O-])c1ccc(N=Cc2sc3ccccc3c2O)cc1	-1	1	-3	52*	1	-8
O=C1/C(=C\c2ccco2)CCC/C1=C\c1ccco1	87*	-4	-2	-1	-10	4
CC1CCN(C(=O)c2[nH]cnc2C(=O)NCc2ccc(CNC(=O)OC(C)(C)C)cc2)CC1	-4	-13	-4	11	5	-10
COc1ccc(N2CCN(C(=O)CN(Cc3ccc(Cl)cc3)S(C)(=O)=O)CC2)cc1	3	2	-2	-2	-3	71*
CCn1c2c(c(C)cc1=O)C(=O)CC(C)(C)C2	-1	-5	1	-12	15	2
CCC(=O)OCOc1ccc(/C=C2/CCC(CN(C)C)C2=O)cc1 (stereo unspecified)	x	x	x	90*	x	82*
O=C(Oc1ccc(/C=N/NC(=O)c2ccccn2)cc1)c1cccc(F)c1	-1	-2	1	-3	-6	0
O=C(C[n+]1ccc(C(=O)NCc2ccccc2)cc1)c1ccc(OC(F)F)cc1	-1	-5	-4	14	1	6
COc1ccccc1-n1cc2c([N+](=O)[O-])cc([N+](=O)[O-])cc2n1	3	2	-2	33	-44	17
CC(=O)OCCCNc1cc(Sc2ccc(Cl)cc2)c2nonc2c1[N+](=O)[O-]	x	x	x	104*	x	92*
Cc1[nH]c2ccccc2c1C1=CC(=O)C=CC1=O	x	x	x	x	x	70*
O=[N+]([O-])c1ccc(Nc2ccccc2O)c2nonc12	1	19	-3	38	4	25
CCOc1cc(/C=C2\CN(C)C/C(=C\c3ccc(O)c(OCC)c3)C2=O)ccc1O	7	4	-8	57*	27	34
C/C(=N\Nc1ncc(Cl)cc1Cl)c1ccccn1	x	x	x	31	x	50*
SMILES	APOBEC3A inh	APOBEC3G inh	APJ agonist	CCR6 antagonist	APJ antagonist	CXCR6 block
N#Cc1ccc(OCC(=O)NCC2COc3ccccc3O2)cc1 (stereo unspecified)	-4	-8	-3	12	-23	-8
COc1ccc(N2CSC3=C(C#N)C(c4cccs4)CC(=O)N3C2)cc1 (stereo unspecified)	x	x	4	-2	-49	-6
CCN(CC)c1ccc(/C=C2/C(=O)c3ccc(C(=O)O)cc3C2=O)cc1	x	x	x	77*	x	56*
CN(Cc1ccccc1)c1ccc(C(CC(N)=O)NC(=O)c2ccc(Br)cc2)cc1[N+](=O)[O-] (stereo unspecified)	0	-9	0	24	12	13
CCC1CCCCN1S(=O)(=O)c1ccc(NC(=O)c2ccncc2)cc1 (stereo unspecified)	-3	-5	7	8	-20	-26
NS(=O)(=O)c1ccc(NC(=O)c2ccc(F)cc2F)c(NC(=O)c2ccc(F)cc2F)c1	-1	-10	-1	51*	-3	2
CN1CCN(C2=C(Cl)C(=O)C(c3cnc(N4CCCCC4)s3)=C(Cl)C2=O)CC1	3	21	11	74*	11	30
